Measured values: ChEMBL document CHEMBL1152682, “Structural optimization of a CXCR2-directed antagonist that indirectly inhibits gamma-secretase and reduces Abeta” (Bioorg Med Chem, 2009)

experiment: Antagonist activity at CXCR2 expressed in 7w CHO cells assessed as inhibition of GROalpha-mediated intracellular calcium mobilization by […] fluorescence assay; assay type: functional, cell-based; call rule not given here
Outline: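 Adherent 7w cells (CHO stably expressing human APP751), grown to ~100% confluency in 96-well plates, loaded with […] dye for 1 h at 37 °C. Compounds were added from DMSO stocks in 1X HBSS (1% DMSO final) at ≥9 concentrations (10–100,000 nM), n = 8 each. GROα (33 nM final) followed 15 s later. Peak calcium was read at Ex/Em 494/516, and data were fitted to a 4-parameter sigmoid; three experiments.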

Row | Compound | IC50
1 | O=C(Nc1ccc([N+](=O)[O-])cc1O)Nc1ccccc1F | Active
2 | CC(C)c1ccccc1NC(=O)Nc1ccc([N+](=O)[O-])cc1O | Active
3 | COc1cc([N+](=O)[O-])ccc1NC(=O)Nc1ccccc1F | Active
4 | O=C(Nc1ccc([N+](=O)[O-])cc1O)Nc1cc(Cl)ccc1Cl | Active
5 | O=C(Nc1ccc([N+](=O)[O-])cc1O)Nc1ccccc1Cl | Active

experiment: Antagonist activity at CXCR2 expressed in 7w CHO cells co-expressing human recombinant APP 751 assessed as inhibition of gamma-secretase-mediated amyloid beta40 production

Row | Compound | IC50
6 | O=C(Nc1ccc([N+](=O)[O-])cc1O)Nc1ccc(F)c(F)c1F | 8 µM
7 | O=C(Nc1ccc([N+](=O)[O-])cc1O)Nc1ccccc1Br | 0.5 µM
8 | O=C(Nc1ccc([N+](=O)[O-])cc1O)Nc1ccc(Br)cc1Br | 0.8 µM
9 | O=C(Nc1ccc([N+](=O)[O-])cc1O)Nc1ccc(F)cc1F | 15 µM
10 | O=C(Nc1ccccc1)Nc1ccc([N+](=O)[O-])cc1O | 12 µM
11 | Cc1cc(C)cc(NC(=O)Nc2ccc([N+](=O)[O-])cc2O)c1 | 2 µM
12 | O=C(Nc1ccc([N+](=O)[O-])cc1O)Nc1cc(F)c(F)cc1F | 10 µM
13 | O=C(Nc1ccc(F)c(F)c1)Nc1ccc([N+](=O)[O-])cc1O | 8 µM
14 | CC(C)c1cccc(C(C)C)c1NC(=O)Nc1ccc([N+](=O)[O-])cc1O | 8 µM
15 | O=C(Nc1ccc(Cl)c(Cl)c1)Nc1ccc([N+](=O)[O-])cc1O | 0.7 µM
16 | CCc1ccc(NC(=O)Nc2ccc([N+](=O)[O-])cc2O)cc1 | 3 µM
17 | O=C(Nc1ccc([N+](=O)[O-])cc1O)Nc1ccccc1F | 10 µM
18 | Cc1ccc(NC(=O)Nc2ccc([N+](=O)[O-])cc2O)cc1C | 15 µM
19 | CC(C)(C)c1ccccc1NC(=O)Nc1ccc([N+](=O)[O-])cc1O | 15 µM
20 | COc1cc([N+](=O)[O-])ccc1NC(=O)Nc1cccc(F)c1 | 12 µM
21 | CCc1cccc(NC(=O)Nc2ccc([N+](=O)[O-])cc2O)c1 | 4 µM
22 | CCc1cccc(C)c1NC(=O)Nc1ccc([N+](=O)[O-])cc1O | 7 µM
23 | O=C(Nc1ccc([N+](=O)[O-])cc1O)Nc1c(F)cc(F)cc1F | 15 µM

Row | Compound | IC50
24 | O=C(Nc1ccc([N+](=O)[O-])cc1O)Nc1cc(Cl)c(Cl)cc1Cl | 3 µM
25 | Cc1ccc(NC(=O)Nc2ccc([N+](=O)[O-])cc2O)c(C)c1 | 3 µM
26 | CC(C)c1ccccc1NC(=O)Nc1ccc([N+](=O)[O-])cc1O | 0.3 µM
27 | Cc1ccccc1NC(=O)Nc1ccc([N+](=O)[O-])cc1O | 2 µM
28 | CCCc1ccc(NC(=O)Nc2ccc([N+](=O)[O-])cc2O)cc1 | 4 µM
29 | CCCc1ccccc1NC(=O)Nc1ccc([N+](=O)[O-])cc1O | 0.1 µM
30 | CCc1ccccc1NC(=O)Nc1ccc([N+](=O)[O-])cc1O | 0.09 µM
31 | COc1cc([N+](=O)[O-])ccc1NC(=O)Nc1ccccc1F | 5 µM
32 | COc1ccc(NC(=O)Nc2ccccc2F)c([N+](=O)[O-])c1 | 10 µM
33 | O=C(Nc1ccc([N+](=O)[O-])cc1)Nc1ccccc1F | 30 µM
34 | Cc1cccc(C(C)C)c1NC(=O)Nc1ccc([N+](=O)[O-])cc1O | 5 µM
35 | O=C(Nc1ccc([N+](=O)[O-])cc1O)Nc1cc(Cl)ccc1Cl | 0.5 µM
36 | O=C(Nc1ccc([N+](=O)[O-])cc1O)Nc1ccccc1Cl | 0.6 µM
37 | Cc1ccc(C)c(NC(=O)Nc2ccc([N+](=O)[O-])cc2O)c1 | 10 µM
38 | O=C(Nc1cc(F)c(F)c(F)c1)Nc1ccc([N+](=O)[O-])cc1O | 8 µM
39 | O=C(Nc1ccc([N+](=O)[O-])cc1O)Nc1ccc(Cl)c(Cl)c1Cl | 3 µM
40 | CCc1cccc(C(C)C)c1NC(=O)Nc1ccc([N+](=O)[O-])cc1O | 3 µM
41 | O=C(Nc1ccc([N+](=O)[O-])cc1O)Nc1ccc(Cl)cc1Cl | 0.3 µM

experiment: Antagonist activity at CXCR2 expressed in 7w CHO cells co-expressing human recombinant APP 751 assessed as inhibition of gamma-secretase-mediated amyloid beta42 production; assay type: functional, cell-based

Row | Compound | IC50
42 | CCc1cccc(C(C)CC)c1NC(=O)Nc1ccc([N+](=O)[O-])cc1O (stereo not given) | 15 µM
43 | CCC(C)c1ccccc1NC(=O)Nc1ccc([N+](=O)[O-])cc1O (stereo not given) | 1 µM

experiment: Antagonist activity at CXCR2 expressed in 7w CHO cells co-expressing human recombinant APP 751 assessed as inhibition of gamma-secretase-mediated amyloid beta40 production at 100 uM

Row | Compound | IC50
44 | O=C(Nc1ccccc1O)Nc1ccccc1Cl | Not Active
45 | O=C(Nc1ccccc1)Nc1ccccc1Br | Not Active
46 | O=C(Nc1ccccc1F)Nc1ccc(O)cc1[N+](=O)[O-] | Not Active
47 | COc1cc([N+](=O)[O-])ccc1NC(=O)Nc1ccccc1Cl | Not Active
48 | O=C(Nc1ccccc1O)Nc1ccccc1Br | Not Active
49 | COc1cc([N+](=O)[O-])ccc1NC(=O)Nc1ccccc1 | Not Active
50 | COc1cc([N+](=O)[O-])ccc1NC(=O)Nc1ccccc1Br | Not Active
